According to ChEMBL document CHEMBL1143649, “New clerodane diterpenoids from Laetia procera (Poepp.) Eichler (Flacourtiaceae), with antiplasmodial and antileishmanial activities” (Bioorg Med Chem Lett, 2005):

Assays:
MCF7 [1] = experiment: Cytotoxic activity against human MCF-7 cells; assay type: cell-based
MCF7 [2] = experiment: Ratio of cytotoxic activity against human MCF-7 cells to that of antiplasmodial activity against Plasmodium falciparum FcB1; assay type: functional
How it was run: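 Cytotoxic activity on the MCF7 human tumour line divided by antiplasmodial activity on P. falciparum FcB1.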

Plasmodium falciparum [3] = experiment: Antiplasmodial activity for Plasmodium falciparum F32; assay type: functional
How it was run: (§1)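 Tested against P. falciparum strains FcB1 and F32, with chloroquine as the positive control. Values are means ± SD from independent experiments.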

Plasmodium falciparum [4] = experiment: Antiplasmodial activity for Plasmodium falciparum FcB1; assay type: functional; how it was run: as §1
Leishmania amazonensis [5] = experiment: Antileishmanial activity against leishmania amazonensis promastigotes stage; assay type: functional
Leishmania amazonensis [6] = experiment: Antileishmanial activity against leishmania amazonensis axenic amastigotes stage; assay type: functional

Structure (SMILES) | Activity (MCF7 [1]) | Ratio (MCF7 [2]) | Activity (Plasmodium falciparum [3]) | Activity (Plasmodium falciparum [4]) | Activity (Leishmania amazonensis [5]) | Activity (Leishmania amazonensis [6])
C=C/C(C)=C/C[C@]1(C)[C@H](C)C[C@H](OC)[C@@]2(C=O)C(C=O)=C[C@H](OC(=O)C(C)CC)C[C@@H]12 (some centres not stated) | 9.6 µM | 2.7 | 6.04 µM | 3.79 µM | 50.9 µM | 30.3 µM
C=C/C(C)=C/C[C@]1(C)[C@H](C)C[C@H](O)[C@@]23C(=C[C@H](OC(=O)C(C)CC)C[C@@H]12)C(OC(C)=O)OC3OC(C)=O (some centres not stated) | 1.54 µM | 2.2 | 0.62 µM | 0.54 µM | 11.1 µM | 5.98 µM
C=C/C(C)=C/C[C@]1(C)[C@H](C)C[C@H](OC)[C@@]23C(=C[C@H](OC(=O)C(C)CC)C[C@@H]12)C(OC(C)=O)OC3OC(C)=O (some centres not stated) | 4.38 µM | 6.8 | 0.58 µM | 0.66 µM | 10.9 µM | 47.4 µM
C=C/C(C)=C/C[C@]1(C)[C@H](C)C[C@H](O)[C@@]23C(=C[C@@H](OC(=O)C(C)CC)C[C@@H]12)C(OC(C)=O)OC3OC(C)=O (some centres not stated) | 0.85 µM | 1.3 | 0.57 µM | 0.59 µM | 11 µM | 10.5 µM
C=C/C(C)=C/C[C@]1(C)[C@H](C)C[C@H](OC(=O)c2ccccc2)[C@@]23C(=C[C@H](OC(=O)C(C)CC)C[C@@H]12)C(OC(C)=O)OC3OC(C)=O (some centres not stated) | 27.3 µM | 4.6 | 4.66 µM | 5.35 µM | >200 µM | >200 µM
CCCCCCCC/C=C\CCCCCC[C@@H]1C(=O)O[C@@H](C)[C@H]1O | 65.9 µM | 2.1 | 57.6 µM | 27.5 µM | 111 µM | 129 µM
C=C/C(C)=C/C[C@]1(C)[C@H](C)C[C@H](OC(=O)c2ccccc2)[C@@]23C(=C[C@H](OC(=O)C(C)C)C[C@@H]12)C(OC(C)=O)OC3OC(C)=O (some centres not stated) | 17.8 µM | 3.1 | 4.44 µM | 6.08 µM | >200 µM | >200 µM
C[C@@H]1[C@H](O)[C@@H](C)/C=C/C=C/C=C/C=C/C=C/C=C/C=C/[C@H](O[C@@H]2O[C@H](C)[C@@H](O)[C@H](N)[C@@H]2O)C[C@@H]2O[C@](O)(C[C@@H](O)C[C@@H](O)[C@H](O)CC[C@@H](O)C[C@@H](O)CC(=O)O[C@H]1C)C[C@H](O)[C@H]2C(=O)O [AMPHOTERICIN B] | – | – | – | – | 0.3 µM | 0.3 µM
CCN(CC)CCCC(C)Nc1ccnc2cc(Cl)ccc12 (configuration not stated) [CHLOROQUINE] | – | – | 0.06 µM | 0.145 µM | – | –
COc1cccc2c1C(=O)c1c(O)c3c(c(O)c1C2=O)C[C@@](O)(C(=O)CO)C[C@@H]3O[C@H]1C[C@H](N)[C@H](O)[C@H](C)O1 [DOXORUBICIN] | 0.4 µM | – | – | – | – | –
